Measurements: ChEMBL document CHEMBL1926614, “Substituted thiazoles V. synthesis and antitumor activity of novel thiazolo[2,3-b]quinazoline and pyrido[4,3-d]thiazolo[3,2-a]pyrimidine analogues” (2012)

Key:
Assay type in all cases: functional
[1] = Cytotoxicity against human CNS cancer cells after 48 hrs by coulter counting; conditions: Cancer cell lines
How it was run: (§1)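 NCI 60-cell-line panel covering nine tumour subpanels, tested over a 5-log dose range. Compounds were dissolved in DMSO and diluted in phosphate-buffered saline to a final DMSO below 1%. Wells held 6 × 10⁴ cells/ml and were run in duplicate. Controls contained PBS and DMSO at matching dilutions. Incubation was at 37 °C in humidified 5% CO₂. GI₅₀, TGI and LC₅₀ were reported.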

NSCLC = assay: Cytotoxicity against human NSCLC cells after 48 hrs by coulter counting; how it was run: as §1
[2] = Cytotoxicity against human prostate cancer cells after 48 hrs by coulter counting; conditions: Cancer cell lines; how it was run: as §1
[3] = Cytotoxicity against human colon cancer cells after 48 hrs by coulter counting; conditions: Cancer cell lines; how it was run: as §1
[4] = Cytotoxicity against human melanoma cells after 48 hrs by coulter counting; conditions: Melanoma cell; how it was run: as §1
[5] = Cytotoxicity against human renal cancer cells after 48 hrs by coulter counting; conditions: Cancer cell lines; how it was run: as §1
[6] = Cytotoxicity against human leukemia cells after 48 hrs by coulter counting; conditions: Leukemia cell; how it was run: as §1
[7] = Cytotoxicity against human breast cancer cells after 48 hrs by coulter counting; conditions: Cancer cell lines; how it was run: as §1
[8] = Cytotoxicity against human ovarian cancer cells after 48 hrs by coulter counting; conditions: Cancer cell lines; how it was run: as §1
[9] = read-out: LC50 (the source's name)

Compound: O=c1[nH]cc(F)c(=O)[nH]1 [FLUOROURACIL]
- TGI [1]: > 100 µM
- GI50 (NSCLC): > 100 µM
- TGI (NSCLC): > 100 µM
- CC50 (NSCLC; [9]): > 100 µM
- GI50 [2]: 22.7 µM
- TGI [2]: > 100 µM
- GI50 [3]: 8.4 µM
- TGI [3]: > 100 µM
- GI50 [4]: 70.6 µM
- TGI [4]: > 100 µM
- CC50 [4, 9]: > 100 µM
- GI50 [5]: 45.6 µM
- TGI [5]: > 100 µM
- TGI [6]: > 100 µM
- CC50 [6, 9]: > 100 µM
- GI50 [7]: 76.4 µM
- TGI [7]: > 100 µM
- CC50 [7, 9]: > 100 µM
- GI50 [8]: 61.4 µM
- TGI [8]: > 100 µM
- CC50 [8, 9]: > 100 µM
